Tests used:
B2 bradykinin receptor [1] = biological target: T1, B2 bradykinin receptor (Homo sapiens, UniProt P30411); test: Inhibition of [3H]BK (1.0 nM) binding to the human bradykinin receptor B2, expressed in CHO cells; type: cell-based
T1 sequence (P30411 whole entry): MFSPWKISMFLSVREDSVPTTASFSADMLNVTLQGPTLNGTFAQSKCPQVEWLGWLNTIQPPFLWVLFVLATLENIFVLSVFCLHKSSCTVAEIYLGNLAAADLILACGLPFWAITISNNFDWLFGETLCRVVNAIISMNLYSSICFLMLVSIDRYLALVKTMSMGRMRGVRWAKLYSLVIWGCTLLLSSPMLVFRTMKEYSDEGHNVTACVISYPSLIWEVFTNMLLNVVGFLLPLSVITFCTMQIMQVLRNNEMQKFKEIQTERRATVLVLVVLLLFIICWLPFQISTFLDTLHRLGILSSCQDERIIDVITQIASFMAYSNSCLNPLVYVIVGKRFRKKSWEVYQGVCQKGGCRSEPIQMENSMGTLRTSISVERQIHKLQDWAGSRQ
How it was run: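 Whole CHO (dhfr-) cells stably expressing human B2, seeded 3.0 × 10^4 cells/well and cultured 1 day. Incubated with 1.0 nM [3H]BK plus test compound for 2 h at 4 °C in pH 7.2 HEPES/N-methyl-D-glucamine buffer with bacitracin, enalaprilat and 0.1% BSA. Cells lysed in SDS/NaOH for scintillation counting. Nonspecific binding with 1 μM BK; three experiments.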

B2 bradykinin receptor [2] = biological target: T2, B2 bradykinin receptor (Cavia porcellus, UniProt O70526); test: Concentration required to inhibit specific binding of [3H]-BK(0.06 nM) to the bradykinin receptor B2
T2 sequence (O70526 whole entry): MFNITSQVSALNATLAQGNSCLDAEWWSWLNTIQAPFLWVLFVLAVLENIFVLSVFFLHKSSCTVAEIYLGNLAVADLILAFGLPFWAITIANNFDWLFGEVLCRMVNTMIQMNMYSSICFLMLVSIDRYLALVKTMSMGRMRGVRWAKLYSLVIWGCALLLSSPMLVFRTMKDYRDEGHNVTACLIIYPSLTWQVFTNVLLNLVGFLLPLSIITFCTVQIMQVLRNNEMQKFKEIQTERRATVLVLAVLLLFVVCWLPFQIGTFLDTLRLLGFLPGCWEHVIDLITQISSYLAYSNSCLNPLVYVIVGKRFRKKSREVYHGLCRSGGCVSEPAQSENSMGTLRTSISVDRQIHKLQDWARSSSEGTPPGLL
How it was run: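 Guinea pig (male Hartley) ileum membranes in pH 6.8 TES buffer with phenanthroline, bacitracin, DTT, captopril and 0.1% BSA; 0.2 mg protein/mL incubated with 0.06 nM [3H]BK and varying test concentrations, 60 min at room temperature; filtration on glass fiber filters, scintillation counting. Nonspecific binding with 1 μM unlabeled BK. IC50 averaged over at least three determinations.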

[3] = biological target: T3, B2 bradykinin receptor (Homo sapiens) (UniProt P30411); test: (§1) Relative induced inositol phosphate formation in CHO cells expressing the human B2 receptor compared to bradykinin (10 nM); type: functional, cell-based
T3 sequence (whole entry): T1 sequence (P30411 whole entry)
How it was run: (§2)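 Human B2-expressing CHO cells labeled with [3H]inositol (1 μCi/mL) for 24 h, preincubated with 10 mM LiCl, then exposed to compound for 30 min at 37 °C. Stopped with 5% TCA; IP1–IP3 separated by anion-exchange chromatography and counted. Basal radioactivity subtracted; response expressed relative to 10 nM BK.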

[4] = biological target: T3, B2 bradykinin receptor (Homo sapiens); test: as §1; type: functional, cell-based; how it was run: as §2; remark: listed apart in the source
B2 bradykinin receptor [5] = biological target: T2, B2 bradykinin receptor; test: Concentration required to inhibit specific binding of [3H]-BK(0.06 nM) to the B2 receptor in guinea pig ileum membrane;; type: tissue-based
How it was run: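 Male Hartley guinea pig ileum membranes (homogenised, 1000g debris spin, 10000g pellet) at 0.2 mg protein/mL in pH 6.8 TES buffer with 1,10-phenanthroline, bacitracin, DTT, captopril, 0.1% BSA; incubated with 0.06 nM [3H]BK and varying compound concentrations, 60 min room temperature; GF/B filtration, scintillation counting. Nonspecific binding with 1 μM unlabeled BK; three experiments; IC50 averaged from ≥3 determinations.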

WI-38 [6] = test: Relative agonistic activity (10 uM) induced PGE-2 production in human fibroblast WI-38 cells compared to bradykinin (100 nM); type: functional
How it was run: (§3)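 WI-38 human fibroblasts seeded 1 × 10^5 cells/well in E-MEM with 1% FBS, cultured 24 h. Medium replaced with Hanks-BSA buffer, then test compound for 30 min at 37 °C. Supernatant PGE2 measured by EIA, with control (no compound) subtracted. Result expressed relative to 100 nM BK.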

[7] = biological target: T3, B2 bradykinin receptor (Homo sapiens); test: Relative agonistic activity (10 uM) induced inositol phosphate formation in CHO cells expressing the human B2 receptor compared to bradykinin (10 nM); type: functional, cell-based; how it was run: as §2
WI-38 [8] = test: Relative agonistic activity (1 uM) induced PGE-2 production in human fibroblast WI-38 cells compared to bradykinin (100 nM); type: functional; how it was run: as §3

Row | IC50 (B2 bradykinin receptor [1]) | IC50 (B2 bradykinin receptor [2]) | Relative agonistic activity [3] | Relative agonistic activity [4] | IC50 (B2 bradykinin receptor [5]) | Relative agonistic activity [7] | Compound | Relative agonistic activity (WI-38 [6]) | Relative agonistic activity (WI-38 [8])
1 | 13 nM | 1.2 nM |  |  |  |  | CNC(=O)c1ccc(/C=C/C(=O)NCC(=O)N(C)c2ccc(Cl)c(COc3cccc4c(OC(C)C)cc(C)nc34)c2Cl)cc1 |  | 
2 | 1.2 nM | 1.2 nM | 57% | 43.4% |  |  | CC(=O)Nc1ccc(/C=C/C(=O)NCC(=O)N(C)c2ccc(Cl)c(COc3cccc4c(OCc5ccccn5)cc(C)nc34)c2Cl)cn1 |  | 
3 | 77 nM | 1.2 nM |  |  |  |  | CCCOc1cc(C)nc2c(OCc3c(Cl)ccc(N(C)C(=O)CNC(=O)/C=C/c4ccc(C(=O)NC)cc4)c3Cl)cccc12 |  | 
4 | 3.7 nM | 30 nM | 30.8% |  |  | 24.4% | CNC(=O)c1ccc(/C=C/C(=O)NCC(=O)N(C)c2ccc(Cl)c(COc3cccc4c(OCC(=O)N(C)C)cc(C)nc34)c2Cl)cc1 |  | 
5 | 1.4 nM |  | 57.6% | 50.5% |  |  | CNC(=O)c1ccc(/C=C/C(=O)NCC(=O)N(C)c2ccc(Cl)c(COc3cccc4c(OCc5ccccn5)cc(C)nc34)c2Cl)cn1 |  | 
6 | 8.1 nM | 0.23 nM |  |  |  |  | CNC(=O)c1ccc(/C=C/C(=O)NCC(=O)N(C)c2ccc(Cl)c(COc3cccc4c(OC)cc(C)nc34)c2Cl)cc1 |  | 
7 | 1.4 nM |  | 34.3% | 22.3% |  |  | Cc1cc(OCc2ccccn2)c2cccc(OCc3c(Cl)ccc(N(C)C(=O)CNC(=O)/C=C/c4ccc(C(=O)N(C)C)cc4)c3Cl)c2n1 |  | 
8 | > 1000 nM | 50 nM |  |  |  |  | CNC(=O)c1ccc(/C=C/C(=O)NCC(=O)N(C)c2ccc(Cl)c(COc3cccc4c(OCC(=O)O)cc(C)nc34)c2Cl)cc1 |  | 
9 | 34 nM | 0.19 nM |  |  |  |  | CCOc1cc(C)nc2c(OCc3c(Cl)ccc(N(C)C(=O)CNC(=O)/C=C/c4ccc(C(=O)NC)cc4)c3Cl)cccc12 |  | 
10 | 0.41 nM | 2.3 nM | 59.5% | 51.3% |  | 56.9% | CNC(=O)c1ccc(/C=C/C(=O)NCC(=O)N(C)c2ccc(Cl)c(COc3cccc4c(OCc5ccccn5)cc(C)nc34)c2Cl)cc1 | 140% | 81.2%
11 | 0.69 nM |  | 73.9% | 54.9% |  |  | CNC(=O)c1ccc(/C=C/C(=O)NCC(=O)N(C)c2ccc(Cl)c(COc3cccc4c(OCc5ccccn5)cc(C)nc34)c2Cl)cc1OC |  | 
12 | 2.6 nM | 20 nM | 53.7% |  |  | 66.4% | CCOC(=O)COc1cc(C)nc2c(OCc3c(Cl)ccc(N(C)C(=O)CNC(=O)/C=C/c4ccc(C(=O)NC)cc4)c3Cl)cccc12 |  | 
13 | 61 nM | 25 nM |  |  |  |  | CNC(=O)c1ccc(/C=C/C(=O)NCC(=O)N(C)c2ccc(Cl)c(COc3cccc4c(OC5CCCC5)cc(C)nc34)c2Cl)cc1 |  | 

Further lines, the compound ahead of its results:

Row | Compound | IC50 (B2 bradykinin receptor [1]) | IC50 (B2 bradykinin receptor [2]) | Relative agonistic activity [3] | Relative agonistic activity [4] | IC50 (B2 bradykinin receptor [5]) | Relative agonistic activity [7] | Relative agonistic activity (WI-38 [6]) | Relative agonistic activity (WI-38 [8])
14 | Cc1cc(OCc2ccccn2)c2cccc(OCc3c(Cl)ccc(N(C)C(=O)CNC(=O)/C=C/c4ccc(NC(=O)c5ccncc5)cc4)c3Cl)c2n1 | 0.56 nM |  | 26.9% | 42.3% | 6.1 nM |  |  | 
15 | CCOC(=O)Cn1c(OC)nc2c(OCc3c(Cl)ccc(N(C)C(=O)CNC(=O)/C=C/c4ccc(NC(C)=O)nc4)c3Cl)cccc21 | 0.91 nM | 4.2 nM |  |  |  |  | 121% | 
16 | Cc1cc(OCc2ccccn2)c2cccc(OCc3c(Cl)ccc(N(C)C(=O)CNC(=O)/C=C/c4ccc(N5CCCC5=O)cc4)c3Cl)c2n1 | 0.83 nM |  | 67.4% | 42.9% |  |  |  | 
17 | COc1nc2c(OCc3c(Cl)ccc(N(C)C(=O)CNC(=O)/C=C/c4ccc(NC(C)=O)nc4)c3Cl)cccc2n1Cc1ccccn1 | 0.68 nM |  |  |  |  |  | 89.5% | 114%
18 | COCCn1c(OC)nc2c(OCc3c(Cl)ccc(N(C)C(=O)CNC(=O)/C=C/c4ccc(NC(C)=O)nc4)c3Cl)cccc21 | 3.5 nM | 4.6 nM |  |  |  |  | 54.8% | 38.3%
19 | Cc1cc(OCc2ccccn2)c2cccc(OCc3c(Cl)ccc(N(C)C(=O)CNC(=O)/C=C/c4ccc(NC(=O)Cc5ccncc5)nc4)c3Cl)c2n1 | 2.4 nM |  | 40.3% | 39.8% |  |  |  | 
20 | COc1nc2c(OCc3c(Cl)ccc(N(C)C(=O)CNC(=O)/C=C/c4ccc(NC(C)=O)nc4)c3Cl)cccc2n1Cc1ccccc1 | 2.5 nM | 26 nM |  |  |  |  | 73.9% | 84.5%
21 | Cc1cc(OCc2ccccn2)c2cccc(OCc3c(Cl)ccc(N(C)C(=O)CNC(=O)/C=C/c4ccc(C(=O)Nc5ccncc5)cc4)c3Cl)c2n1 | 0.4 nM |  | 47.4% | 36.7% |  |  |  | 
22 | COc1nc2c(OCc3c(Cl)ccc(N(C)C(=O)CNC(=O)/C=C/c4ccc(NC(C)=O)nc4)c3Cl)cccc2n1C |  |  |  |  |  |  | 24.2% | 4.2%
